Data on nine molecules can be found in ChEMBL document CHEMBL1157663, “Acyclic nucleoside phosphonates with 5-azacytosine base moiety substituted in C-6 position” (Bioorg Med Chem, 2010).

Values after ≈ are worked out from the molar mass of the structure shown. Active and inactive are the calls of the source. No cut-off for these calls is given here.

Data set [1] has as its system CCRF-CEM. Description: Cytostatic activity against human CEM cells. The format is cell-based.
In data set [2] the test system is Vero. In words: Cytostatic activity against african green monkey Vero cells. The settings on record: chlorocebus sabaeus. The format is ADME, cell-based.
Data set [3] has as its system Human alphaherpesvirus 2. In words: Antiviral activity against Herpes simplex virus 2 infected in HEL cells. The format is functional, organism-based. Summed up:
(§1)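 DNA-virus assay run in human embryonic lung (HEL) cell cultures.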

Data set [4] concerns Human immunodeficiency virus 2. In words: Antiviral activity against HIV2 infected in human CEM cells. The format is functional, organism-based. To be noted: CCRF-CEM. Summed up:
(§2)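 Retroviral assay (HIV-1, HIV-2) run in human T-lymphocyte CEM cells.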

For data set [5], the system named is Human alphaherpesvirus 1. In words: Antiviral activity against Herpes simplex virus 1 infected in HEL cells. Format: functional, organism-based. In a few lines:
as §1

Data set [6] relates to Human immunodeficiency virus 1. In words: Antiviral activity against HIV1 infected in human CEM cells. Format: functional, organism-based. The settings on record: CCRF-CEM. In a few lines:
as §2

Data set [7] in a line: Cytotoxicity against african green monkey Vero cells. The settings on record: chlorocebus sabaeus. The format is cell-based.
Data set [8] deals with HEL. In words: Cytostatic activity against HEL cells. Format: ADME, cell-based. The settings on record: human.
The nature of data set [9]: Cytotoxicity against human CEM cells. The format is cell-based. To be noted: CEM (CCRF-CEM) cells.
Data set [10] has as its system Cowpox virus. Description: Ratio of compound EC50 to HPMP-5-azaC EC50 for Cowpox virus infected in HEL cells. The format is functional.
The test system of data set [11] is Vaccinia virus. In words: Ratio of compound EC50 to HPMP-5-azaC EC50 for Vaccinia virus infected in HEL cells. Format: functional, Orthopoxvirus vaccinia.
Data set [12] in a line: Cytotoxicity against HEL cells. The format is cell-based. To be noted: human.
For data set [13], the system named is Sindbis virus. In words: Antiviral activity against Sindbis virus infected in african green monkey Vero cells at 20 ug/ml. Format: functional, organism-based.
Data set [14] relates to Human betaherpesvirus 6. Description: Antiviral activity against Human herpesvirus 6. The format is functional, organism-based.
For data set [15], the system named is Human alphaherpesvirus 3. In words: Antiviral activity against Varicella zoster virus infected in HEL cells. Format: functional, organism-based. To be noted: Human alphaherpesvirus 3, HEL. Summed up: as §1
Data set [16] relates to Human betaherpesvirus 5. In words: Antiviral activity against Human cytomegalovirus infected in HEL cells. The format is functional, organism-based. The settings on record: Human betaherpesvirus 5, HEL. In a few lines: as §1

For `Cc1nc(N)nc(=O)n1C[C@@H](CO)OCP(=O)(O)O`, the Activity result in [1], in data set [2] and in data set [8] was “Non-toxic” in each case. Also, the result in data set [3], in data set [4], in [5] and in data set [6] was inactive. The CC50 in data set [7], in [9] and in data set [12] was > 100 µg/mL each time. The “Ratio EC50” value in data set [10] and in [11] was 50 each time.
As for `CCCc1nc(N)nc(=O)n1C[C@@H](CO)OCP(=O)(O)O`, the Activity result in data set [1], in data set [2] and in data set [8] was “Non-toxic” each time. The outcome in [3], in data set [4], in data set [5] and in [6] was inactive. In addition, the CC50 in data set [7], in [9] and in data set [12] was > 100 µg/mL each time. Moreover, the “Ratio EC50” value in [10] and in data set [11] was 50 throughout.
As to `Cc1nc(N)n(C[C@@H](CO)OCP(=O)(O)O)c(=O)n1`, the Activity result in data set [1], in data set [2] and in data set [8] was “Non-toxic” each time. The result in [13], in data set [3], in data set [4], in data set [5] and in data set [6] was inactive. The CC50 in [7], in data set [9] and in data set [12] was > 100 µg/mL in each case.
`Nc1nc(-c2ccccc2)n(C[C@@H](CO)OCP(=O)(O)O)c(=O)n1`: the Activity entry in data set [1], in [2] and in data set [8] was “Non-toxic” in each case. The outcome in [3], in data set [4], in [5] and in [6] was inactive. Also, the CC50 in data set [7], in data set [9] and in data set [12] was > 100 µg/mL throughout. The “Ratio EC50” value in data set [10] and in [11] was 50 in each case.
As for `Nc1ncnc(=O)n1C[C@@H](CO)OCP(=O)(O)O`, the Activity entry in [1], in [2] and in data set [8] was “Non-toxic” each time. Moreover, the outcome in data set [3], in [4], in data set [5] and in data set [6] was inactive. Further, the CC50 in data set [7], in [9] and in data set [12] was > 100 µg/mL throughout.
In the case of `CCCCc1nc(N)nc(=O)n1C[C@@H](CO)OCP(=O)(O)O`, the Activity entry in data set [1], in data set [2] and in data set [8] was “Non-toxic” in each case. In addition, the result in [3], in data set [4], in data set [5] and in [6] was inactive. Besides, the cytotoxic concentration (CC50) in [7], in [9] and in data set [12] was > 100 µg/mL throughout. The “Ratio EC50” value in [10] and in data set [11] was 50 in each case.
For `CCCCCCCCCCCCCCCCOCCOP1(=O)CO[C@@H](Cn2cnc(N)nc2=O)CO1` (stereo not given in full), the Activity entry in [1], in data set [2] and in data set [8] was “Non-toxic” throughout. Moreover, the EC50 in data set [3] (Human alphaherpesvirus 2, HEL) is 3 ng/mL (≈ 0.00565 µM); in data set [5] (Human alphaherpesvirus 1, HEL), 3 ng/mL (≈ 0.00565 µM); in data set [14], 8 ng/mL (≈ 0.0151 µM); in data set [15], ≤ 0.8 ng/mL; in data set [16] it was ≤ 0.14 ng/mL. Also, the outcome in data set [4] and in data set [6] was inactive. In addition, the CC50 in [7], in data set [9] and in data set [12] was > 100 µg/mL throughout.
For the molecule `Cc1nc(N)n(C[C@@H](CO)OCP(=O)(O)OC(C)C)c(=O)n1`, the Activity result in data set [1], in data set [2] and in [8] was “Non-toxic” in each case. Moreover, the result in [13] was Active. Further, the outcome in data set [3], in data set [4], in [5] and in [6] was inactive. Further, the CC50 in data set [7], in data set [9] and in data set [12] was > 100 µg/mL throughout.
In the case of `CCc1nc(N)nc(=O)n1C[C@@H](CO)OCP(=O)(O)O`, the Activity result in data set [1], in data set [2] and in data set [8] was “Non-toxic” in each case. Further, the outcome in [3], in data set [4], in [5] and in data set [6] was inactive. Moreover, the CC50 in data set [7], in data set [9] and in data set [12] was > 100 µg/mL in each case. Besides, the “Ratio EC50” value in data set [10] and in data set [11] was 50 throughout.
